Fewer inactive variants are shown than the library holds.
B1: tRNA (parent)
chain: GUUCCGUUGGCGUAAUGGUAACGCGUCUCCCUCCUAAGGAGAAGACUGCGGGUUCGAGUCCCGUACGGAACG

Variants of: B1
Assay: yeast fitness relative to wild type (ratio to wild type); higher = fitter; tRNA-Arg(CCU), competitive growth, 37 C, YPD
Method in brief: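 A pool of Saccharomyces cerevisiae strains, each with a tRNA-Arg(CCU) gene variant at the native genomic locus, was competed in YPD at 37°C for 24 hours across six parallel replicates. The variants had been chemically synthesised at a 3% per-site mutation rate over 69 sites, and gene amplicons before and after competition were read by 100-nucleotide paired-end sequencing. Darwinian fitness relative to wild type rested on changes in genotype frequencies. Genotypes required ≥ 100 starting reads, and estimates < 0.5 were set to 0.5.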

Variant	yeast fitness
GUUCCGUUGGCCUAAUGGUGACGCGUCUCCCUCCUAAGGAGAAGAGUGCGGGUUCGAGUCCCGUACGGAACG [G12C A20G C46G]	0.548
GUUCCGUUGGCAAAAUGGUAACGCGUCUCCCUCCUAAGGAGAAGACUGCGGGUUCGAGUCCCGUCCGGAACG [G12A U13A A65C]	≤ 0.5
GUUCCGUUGGCAUAAUGGCAACGCGUCUCCCUCCUAAGGAGAAGACUGCGGGUUCGAGUCCCGUACGGAACG [G12A U19C]	0.982
GUUCCGUUGGCCUAAUGGUAUCGCGUCUCCCUCCUAAGGAGAAGACUGCCGGUUCGAGUCCCGUACGGACCG [G12C A21U G50C A70C]	≤ 0.5
GUUCCGUUGGCCUAAUGGUAACGCGUCUCCCUCCUAAGGAGGAGACUGCGGGUUCGAGUCCCGUACGGAUCG [G12C A42G A70U]	0.592
GUUCCGUUGGCACAAUGGUAACGCGUCUCCCUCCUAAGGAGAAGACUGUGGGUUCGAGUCCCGUACGGAACG [G12A U13C C49U]	0.674
GUUCCGUUGGCAUAAUGGUAACGCGUCUCCCUCCUAAGGACAAGCCUGCGGGUUCGAGUCCCGUACGAAACG [G12A G41C A45C G68A]	≤ 0.5
GUUCCGUUGGCCUAAUGGUAACGCGUCUCCCUCCUAAGGAGAAGUCUGCGGGUUCGAGUCCCGUACGGAUCG [G12C A45U A70U]	0.564
GUUCCGUUGGCAUAAUGGUAACGCCUCUCGCUCCUAAGGAGAAGACUGCGGGUUCGAGUCCCGUACGGAACG [G12A G25C C30G]	≤ 0.5
GUUCCGUUGGCCUAAUGGUAACGCGUCUCCCUCCUAAGGAGAAGACUGCGGGUUCGCGUCCCGUACGGAACG [G12C A57C]	0.545
GUUCCGUUGGCAUAAUGGUAACGCGUCUCCCUCCCAAGGAAAAGACUGCGCGUUCGAGUCCCGUACGGAACG [G12A U35C G41A G51C]	≤ 0.5
GUUCCGUUGGCAUAAUGGUAACGCGUCUCCCUCCUAAGGAGAAGACUGCGGGUUCGAGUCCCGUACGCAACG [G12A G68C]	0.667
GUUCCGUUGGCAUAAUGGUAACGCGUCUCCCUCCUAAGGAGAAGACUGCGGGUUCGAGUCCCGUACGUAACG [G12A G68U]	0.863
GUUCCGUUGGCAUAAUGGUAACGCGUCUCCCUCCUAAGGAGAAGACUGCGGGUUCGAGACCCGUACGGAACG [G12A U59A]	0.8
GUUCCGUUGGCCUAAUGGUCACGCGUCUCCCUCCUAAGGAGAAGACUGCGGGUUCGACUCCCGUACGGAUCG [G12C A20C G58C A70U]	≤ 0.5
GUUCCGUUGGCCUUAUGGUAACGCGUCUUCCUCCUAAGGAGAAGACUGCGGGUUCGAGUCCCGUACGGAACG [G12C A14U C29U]	≤ 0.5
GUUCCGUUGGCAUAAUGGUAACGCGACUCGCUUCUAAGGAGAAGACUGCGGGUUCGAGUCCCGUACGGAACG [G12A U26A C30G C33U]	≤ 0.5
GUUCCGUUGGCAUAAUGGUAACGCAUCUCCCUCCUAAGGAGAAGACUGCGGGUUCGAGUCCCGUACGGACCG [G12A G25A A70C]	0.76
GUUCCGUUGGCAUAAUGGUAACGCGUCUCCCUCCUAAGGAGAAGACUCCGGGUCCGAGUCCCGUACGGAACG [G12A G48C U54C]	0.567

Variant	yeast fitness
GUUCCGUUGGCAUAAUGGUAACGCGUCUCCCUCCUAACGAGAAGACUGUGGGUUCGAGUCCUGUACGGUACG [G12A G38C C49U C62U A69U]	0.973
GUUCCGUUGGCAUAAUGGUAACGCGUCUCCCGCCUAAGGAGAAGAAUGCGGGUUCGAGUCCCGUACGGAACG [G12A U32G C46A]	≤ 0.5
GUUCCGUUGGCAUAAUGGUAACGCGUCGCCCUGCUAAGGAGAAGACUGCGGGUUCGAGUCCCGUACGGAACG [G12A U28G C33G]	≤ 0.5
GUUCCGUUGGCAUAAUGGCAACCCGUCUCCCUCCUAAGGAGAAGACUGCGGGUUCGAGUCCCGUACCGAACG [G12A U19C G23C G67C]	≤ 0.5
GUUCCGUUGGCCUAAUGGUUGGGCGUCUCCCUCCUAAGGAGAAGACUGCAGGUUCGAGUCACGUACGGAACG [G12C A20U A21G C22G G50A C61A]	≤ 0.5
GUUCCGUUGGCCUAAUGGUAACGCGUCUCCCUCCUAAGGAGAUGACUGCGGGUUCGAGUCCCGUACGGACCG [G12C A43U A70C]	0.521
GUUCCGUUGGCCUAAUGGUAACGCGUCUCCCUCCUAAGGAGAAGACUGCGGGUUCGAGUCCCGUACGGAUCG [G12C A70U]	0.707
GUUCCGUUGGCAUAAUGGUAACGCGUCGCGCUCCUAAGGAGAAGACUGUGGGUUCGAGUCCCGCACGGAACG [G12A U28G C30G C49U U64C]	≤ 0.5
GUUCCGUUGGCAUAAUGGUAACGCGUCUCCCUCCUAAGCAGAAGAAUGCGGGUUCGAGUCCCGUACGGAACG [G12A G39C C46A]	0.554
GUUCCGUUGGCCUAUUGGUAACGAGUCUCCCUCCUAAGGAGAAGACUGCGGGUUCGAGUCCCGUACGGAACG [G12C A15U C24A]	0.528
GUUCCGUUGGCAUAAUGGUAACGCAUCUCCCUCCUAAGGAGAAGACUGCGGGUUCGAGUACCGUACGGAACG [G12A G25A C60A]	≤ 0.5
GUUCCGUUGGCCUAAUGGUCACGCGUCUCCGUCCUAAGGAGAAGACUGCGGGUUCGAGUCCCGUACGGAACG [G12C A20C C31G]	0.596
GUUCCGUUGGCAUAAUGGUAACGCGUCUCCCUCCUAAGCAGAAGACUGCGGGUUCGAGUCCCGUACGGAACG [G12A G39C]	0.896
GUUCCGUUGGCAUAAUGGUAACGCGUCUCCCUCCUAAGGAGAAGACUGCGGAUUCGAGUCCCGUACGAAACG [G12A G52A G68A]	≤ 0.5
GUUCCGUUGGCCUAUUGGUAACGCGUCUCCCUUCUAAGGAGAAGACUGGGGGUUCGAAUCCCGUACGGAACG [G12C A15U C33U C49G G58A]	≤ 0.5
GUUCCGUUGGCAUAAUGGUAACGCGUCUCCCGCCAAACGAGAAGACUGCGCGUUCGAGUCCCGUAUGGAACG [G12A U32G U35A G38C G51C C66U]	≤ 0.5
GUUCCGUUGGCCUAAUGGUAACGCGUCUCCCUCCUAAGGAGAGGACUGCGGGUCCGAGUCCCGUACGGCCCG [G12C A43G U54C A69C A70C]	≤ 0.5
GUUCCGUUGGCCUAAUGGUAACGCGUCUCCCUCCUAAGGAGAAGACUGCGGGUUCGAGUCCCGUUCGGAACG [G12C A65U]	0.735
GUUCCGUUGGCAUAAUGGUAACGCAUCUCGCUCCUAAGGAGAAGACUGCGGGUUCGACUCCCGUAAGGAACG [G12A G25A C30G G58C C66A]	≤ 0.5
